Test system: Fibroblast
Assay: Multiplex assay against human fibroblast
Format: toxicity, cell-based
How it was run: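 Per cents of healthy-nucleus cells form the tubulin, mitochondrial-mass and membrane-permeability phenotype values. Live cells were stained at seeding with Hoechst33342, BioTracker Green Microtubule Cytoskeleton Dye, MitoTracker Red and Annexin V Alexa Fluor 680. After compound addition they were imaged on a CQ1 microscope at 37°C and 5% CO2, and CellPathfinder machine-learning gating split them into Hoechst high-intensity objects or normal cells, normal cells into healthy, pyknosed or fragmented nuclei, and pyknosed cells into mitotic or apoptotic.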

[1] = 12 h, 1 µM, compound concentration 1 uM, replicate 1
[2] = 12 h, 1 µM, compound concentration 1 uM, replicate 2
[3] = 12 h, 10 µM, compound concentration 10 uM, replicate 1
[4] = 12 h, 10 µM, compound concentration 10 uM, replicate 2
[5] = 24 h, 1 µM, compound concentration 1 uM, replicate 1
[6] = 24 h, 1 µM, compound concentration 1 uM, replicate 2
[7] = 24 h, 10 µM, compound concentration 10 uM, replicate 1
[8] = 24 h, 10 µM, compound concentration 10 uM, replicate 2
[9] = 48 h, 1 µM, compound concentration 1 uM, replicate 1
[10] = 48 h, 1 µM, compound concentration 1 uM, replicate 2
[11] = 48 h, 10 µM, compound concentration 10 uM, replicate 1
[12] = 48 h, 10 µM, compound concentration 10 uM, replicate 2

## CN(C)C(=O)Cn1cc(-c2ccc(-c3nnc4ccccn34)cc2)cn1
[1]
  Population Apoptotic (%): 57%
  Population Fragmented Nuclei (%): 18%
  Population Healthy Nuclei (%): 60%
  Population Hoechst High Intensity Objects (%): 5%
  Population Membrane Permeable-Phenotype (%): 1%
  Population Mitochondria Different-Phenotype (%): 3%
  Population Mitotic Cells (%): 42%
  Population Normal (%): 94%
  Population Pyknosed Nuclei (%): 21%
  Population Tubulin-Different-Phenotype (%): 22%
  Total Cell Count: 139
[2]
  Population Apoptotic (%): 55%
  Population Fragmented Nuclei (%): 20%
  Population Healthy Nuclei (%): 58%
  Population Membrane Permeable-Phenotype (%): 7%
  Population Mitochondria Different-Phenotype (%): 7%
  Population Mitotic Cells (%): 44%
  Population Pyknosed Nuclei (%): 20%
  Population Tubulin-Different-Phenotype (%): 42%
  Total Cell Count: 152
[3]
  Population Apoptotic (%): 52%
  Population Fragmented Nuclei (%): 8%
  Population Healthy Nuclei (%): 63%
  Population Hoechst High Intensity Objects (%): 3%
  Population Membrane Permeable-Phenotype (%): 0%
  Population Mitochondria Different-Phenotype (%): 6%
  Population Mitotic Cells (%): 47%
  Population Normal (%): 96%
  Population Pyknosed Nuclei (%): 28%
  Population Tubulin-Different-Phenotype (%): 31%
  Total Cell Count: 140
[4]
  Population Apoptotic (%): 39%
  Population Fragmented Nuclei (%): 31%
  Population Healthy Nuclei (%): 38%
  Population Hoechst High Intensity Objects (%): 8%
  Population Membrane Permeable-Phenotype (%): 15%
  Population Mitochondria Different-Phenotype (%): 18%
  Population Mitotic Cells (%): 60%
  Population Normal (%): 91%
  Population Pyknosed Nuclei (%): 29%
  Population Tubulin-Different-Phenotype (%): 70%
  Total Cell Count: 123
[5]
  Population Apoptotic (%): 56%
  Population Fragmented Nuclei (%): 23%
  Population Healthy Nuclei (%): 60%
  Population Hoechst High Intensity Objects (%): 0%
  Population Membrane Permeable-Phenotype (%): 2%
  Population Mitochondria Different-Phenotype (%): 1%
  Population Mitotic Cells (%): 43%
  Population Normal (%): 99%
  Population Pyknosed Nuclei (%): 16%
  Population Tubulin-Different-Phenotype (%): 25%
  Total Cell Count: 144
[6]
  Population Apoptotic (%): 54%
  Population Hoechst High Intensity Objects (%): 4%
  Population Membrane Permeable-Phenotype (%): 4%
  Population Mitochondria Different-Phenotype (%): 3%
  Population Mitotic Cells (%): 45%
  Population Normal (%): 95%
  Population Tubulin-Different-Phenotype (%): 41%
  Total Cell Count: 142
[7]
  Population Apoptotic (%): 65%
  Population Fragmented Nuclei (%): 10%
  Population Healthy Nuclei (%): 65%
  Population Hoechst High Intensity Objects (%): 5%
  Population Membrane Permeable-Phenotype (%): 2%
  Population Mitochondria Different-Phenotype (%): 5%
  Population Mitotic Cells (%): 34%
  Population Normal (%): 94%
  Population Pyknosed Nuclei (%): 24%
  Population Tubulin-Different-Phenotype (%): 25%
  Total Cell Count: 140
[8]
  Population Apoptotic (%): 26%
  Population Fragmented Nuclei (%): 36%
  Population Healthy Nuclei (%): 40%
  Population Hoechst High Intensity Objects (%): 9%
  Population Membrane Permeable-Phenotype (%): 10%
  Population Mitochondria Different-Phenotype (%): 6%
  Population Mitotic Cells (%): 73%
  Population Normal (%): 90%
  Population Pyknosed Nuclei (%): 22%
  Population Tubulin-Different-Phenotype (%): 71%
  Total Cell Count: 126
[9]
  Population Apoptotic (%): 58%
  Population Fragmented Nuclei (%): 22%
  Population Healthy Nuclei (%): 61%
  Population Hoechst High Intensity Objects (%): 1%
  Population Membrane Permeable-Phenotype (%): 4%
  Population Mitochondria Different-Phenotype (%): 4%
  Population Mitotic Cells (%): 41%
  Population Normal (%): 98%
  Population Pyknosed Nuclei (%): 16%
  Population Tubulin-Different-Phenotype (%): 29%
  Total Cell Count: 151
[10]
  Population Apoptotic (%): 42%
  Population Fragmented Nuclei (%): 28%
  Population Healthy Nuclei (%): 52%
  Population Hoechst High Intensity Objects (%): 5%
  Population Membrane Permeable-Phenotype (%): 6%
  Population Mitochondria Different-Phenotype (%): 2%
  Population Mitotic Cells (%): 57%
  Population Normal (%): 94%
  Population Pyknosed Nuclei (%): 18%
  Population Tubulin-Different-Phenotype (%): 46%
  Total Cell Count: 147
[11]
  Population Apoptotic (%): 52%
  Population Fragmented Nuclei (%): 16%
  Population Healthy Nuclei (%): 66%
  Population Hoechst High Intensity Objects (%): 2%
  Population Membrane Permeable-Phenotype (%): 0%
  Population Mitochondria Different-Phenotype (%): 2%
  Population Mitotic Cells (%): 47%
  Population Normal (%): 97%
  Population Pyknosed Nuclei (%): 17%
  Population Tubulin-Different-Phenotype (%): 38%
  Total Cell Count: 137
[12]
  Population Apoptotic (%): 60%
  Population Fragmented Nuclei (%): 44%
  Population Healthy Nuclei (%): 47%
  Population Hoechst High Intensity Objects (%): 3%
  Population Membrane Permeable-Phenotype (%): 18%
  Population Mitochondria Different-Phenotype (%): 8%
  Population Mitotic Cells (%): 40%
  Population Normal (%): 96%
  Population Pyknosed Nuclei (%): 7%
  Population Tubulin-Different-Phenotype (%): 73%
  Total Cell Count: 131

From ChEMBL document CHEMBL5058577, “EUbOPEN Chemogenomics Library 2 (Multiplex)” (2022)
